Data: publication PMC9575670 (Journal of Medicinal Chemistry, 2022)
pIC50: −log10 of the molar value.

Experiments:
[1] = system: pancreatic cancer (ASPC-1) cell line; assay: MTT in vitro antiproliferation assay, ASPC-1; type: cell-based; details: Homo sapiens, ASPC1, 24 h, read-out: IC50 ± SD ASPC-1
[2] = system: lung cancer (A549) cell line; assay: MTT in vitro antiproliferation assay, A549; type: cell-based, human; details: for pIC50: Homo sapiens, A549, 24 h, read-out: IC50 ± SD A549; for selectivity index (SI), cancer cells (A549) over normal cells (MRC-5): IC50 MRC-5 / IC50 A549
[3] = system: breast cancer (MCF-7) cell line; assay: MTT in vitro antiproliferation assay, MCF-7; type: cell-based; details: Homo sapiens, MCF7, 24 h, read-out: IC50 ± SD MCF-7
[4] = system: colon cancer (HCT 116) cell line; assay: MTT in vitro antiproliferation assay, HCT 116; type: cell-based; details: Homo sapiens, HCT-116, 24 h, read-out: IC50 ± SD HCT 116
[5] = system: lung normal (MRC-5) cell line; assay: MTT in vitro antiproliferation assay, MRC-5; type: cell-based; details: Homo sapiens, MRC5, 24 h, read-out: IC50 ± SD MRC-5
[6] = system: lung normal IMR-90 cell line; assay: MTT in vitro antiproliferation assay, IMR-90; type: cell-based; details: Homo sapiens, IMR-90, 24 h, read-out: IC50 ± SD IMR-90
[7] = system: normal CCD-18Co cell line; assay: MTT in vitro antiproliferation assay, CCD-18Co; type: cell-based; details: Homo sapiens, 24 h, read-out: IC50 ± SD CCD-18Co
[8] = system: cancer cell lines (ASPC-1, A549, MCF-7, HCT 116); assay: MTT in vitro antiproliferation assay, cancer cell line panel; type: cell-based, human; details: for pIC50: Homo sapiens, 24 h, read-out: IC50 values in cancer cell lines (range); for selectivity index (SI) / cancer cell selectivity over normal cells (MRC-5), range: range over cancer cell lines vs MRC-5
tubulin = assay: In vitro tubulin polymerization assay; type: biochemical; details: 20 μM, compared to vehicle control
A549 cells = assay: Cell cycle analysis by flow cytometry; type: cell-based, human; details: A549, up to 1.0 μM, 24 h, compared to vehicle
MCF-7 cells = assay: Cell cycle analysis by flow cytometry; type: cell-based, human; details: MCF-7, up to 1.0 μM, 24 h, compared to vehicle
4T1 cells tumor = assay: In vivo antitumor activity, 4T1 xenograft model, 11 day study; design: species or system BALB/c mice; details: G4 DOX: 2 mg/kg IP once in 3 days
How it was run: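 BALB/c mice received 4T1 cells (1 × 10^5/mouse) subcutaneously into the left mammary fat pad. Caliper volume = length × width²/2. At about 50 mm³, mice were allocated to four groups, unrandomized and unblinded. All dosing was IP: 0.9% saline vehicle; test compound 0.711 or 1.422 mg/kg (days 1–3) then 14.22 or 28.44 mg/kg (days 4–11); doxorubicin 2 mg/kg every 3 days. Tumours were excised on day 12 and volume and mass measured; one-way ANOVA.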

Row | Structure (SMILES) | pIC50 [1] | pIC50 [2] | selectivity index (SI), cancer cells (A549) over normal cells (MRC-5) [2] | pIC50 [3] | pIC50 [4] | pIC50 [5] | pIC50 [6] | pIC50 [7] | pIC50 [8] | times lower activity than the CLC and NOZ ([8]; IC50 comparison) | effect on tubulin polymerization (tubulin) | accumulation of cells in the G2/M phase (A549 cells) | accumulation of cells in the G2/M phase (MCF-7 cells) | selectivity index (SI) / cancer cell selectivity over normal cells (MRC-5), range [8] | average tumor mass reduction at the endpoint (4T1 cells tumor) [%] | average tumor volume reduction at the endpoint compared to G1 (4T1 cells tumor) [%]
1 | CCCSc1ccc2nc(NC(=O)OC)[nH]c2c1 [Al, albendazole] | 4.25 | 4.14 | 1.32 | 4.23 | 4.28 | 4.02 | 3.55 | 3.92 | 4.14 to 4.28 | 7–10 | inhibition of tubulin polymerization | slight accumulation of cells in the G2/M phase | slight accumulation of cells in the G2/M phase | – | – | –
2 | CCCSc1ccc2[nH]c(N[C@H]3O[C@@H](CO)[C@H](O)[C@@H](O)[C@@H]3O)nc2c1 [Al–G, albendazole amine glucose conjugate] | 3.74 | 3.86 | – | 3.88 | 3.81 | 3.05 | < 3.00 | 3.15 | 3.74 to 3.88 | – | inhibition of tubulin polymerization | slight accumulation of cells in the G2/M phase | slight accumulation of cells in the G2/M phase | five to seven times | – | –
3 | COC(=O)Nc1nc2ccc(C(=O)c3cccs3)cc2[nH]1 [NOZ, nocodazole] | 4.98 | 4.97 | 1.2 | 5.13 | 5.17 | 4.92 | – | – | – | – | inhibited | – | – | 1.1–1.8 | – | –
4 | CC(=O)O[C@H]1C(=O)[C@@]2(C)[C@H]([C@H](OC(=O)c3ccccc3)[C@]3(O)C[C@H](OC(=O)[C@H](O)[C@@H](NC(=O)c4ccccc4)c4ccccc4)C(C)=C1C3(C)C)[C@]1(OC(C)=O)CO[C@@H]1C[C@@H]2O [PCL, paclitaxel] | – | – | – | – | – | – | – | – | – | – | enhanced the tubulin polymerization | – | – | – | – | –
5 | COc1cccc2c1C(=O)c1c(O)c3c(c(O)c1C2=O)C[C@@](O)(C(=O)CO)C[C@@H]3O[C@H]1C[C@H](N)[C@H](O)[C@H](C)O1 [doxorubicin] | – | – | – | – | – | – | – | – | – | – | – | – | – | – | 14.5 | 29.4
